Data from ChEMBL document CHEMBL4680100, “Revisiting the SAR of the Antischistosomal Aryl Hydantoin (Ro 13-3978)” (J Med Chem, 2016).
In brackets after ≈: the same amount, converted by molar mass.

What was measured:
L6 = test: Cytotoxicity against rat L6 cells assessed as reduction in cell viability at up to 30 uM; assay type: cell-based
[1] = Kinetic solubility of the compound in 0.01 M HCl at pH 2 by nephelometry; assay type: physicochemical; conditions: read-out: Kinetic_solubility
Androgen receptor = target: T1, Androgen receptor (Homo sapiens, UniProt P10275)
T1 sequence (P10275 whole entry): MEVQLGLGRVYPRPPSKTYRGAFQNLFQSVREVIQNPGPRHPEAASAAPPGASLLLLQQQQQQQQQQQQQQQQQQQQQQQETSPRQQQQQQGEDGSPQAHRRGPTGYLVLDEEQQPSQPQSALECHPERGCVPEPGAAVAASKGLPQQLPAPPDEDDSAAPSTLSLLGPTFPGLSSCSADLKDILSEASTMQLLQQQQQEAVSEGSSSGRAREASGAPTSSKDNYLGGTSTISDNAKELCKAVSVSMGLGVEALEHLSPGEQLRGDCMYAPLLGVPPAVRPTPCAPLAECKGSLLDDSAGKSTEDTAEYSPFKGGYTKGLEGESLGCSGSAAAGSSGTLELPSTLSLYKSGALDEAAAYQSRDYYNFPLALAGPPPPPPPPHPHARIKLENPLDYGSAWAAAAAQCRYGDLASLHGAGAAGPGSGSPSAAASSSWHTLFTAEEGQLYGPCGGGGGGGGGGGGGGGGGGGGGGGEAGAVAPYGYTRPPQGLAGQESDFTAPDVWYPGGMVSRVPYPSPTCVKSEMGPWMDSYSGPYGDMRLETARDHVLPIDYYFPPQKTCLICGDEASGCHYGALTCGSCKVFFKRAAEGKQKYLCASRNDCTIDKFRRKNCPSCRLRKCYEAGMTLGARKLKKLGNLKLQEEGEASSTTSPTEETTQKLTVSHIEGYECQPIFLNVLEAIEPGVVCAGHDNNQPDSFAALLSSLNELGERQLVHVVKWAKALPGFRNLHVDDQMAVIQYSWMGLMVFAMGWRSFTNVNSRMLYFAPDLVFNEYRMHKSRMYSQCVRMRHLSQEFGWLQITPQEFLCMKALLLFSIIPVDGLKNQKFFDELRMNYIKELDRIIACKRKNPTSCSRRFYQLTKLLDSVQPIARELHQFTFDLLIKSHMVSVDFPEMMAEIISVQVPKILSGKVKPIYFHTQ

[2] = Intrinsic clearance in human liver microsome in presence of NADPH-regenerating system incubated over 60 mins by LC-MS analysis; conditions: microsomes, 1 h
[3] = Intrinsic clearance in mouse liver microsome in presence of NADPH-regenerating system incubated over 60 mins by LC-MS analysis; conditions: microsomes, 1 h
Albumin = Albumin (Homo sapiens, UniProt P02768); test: Protein binding in immobilized human serum albumin by HPLC analysis; assay type: ADME; conditions: isolated protein
How it was run: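 Binding estimated from gradient HPLC retention on a human albumin column, correlated against standard compounds of known protein binding.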

Schistosoma mansoni = test: Antischistosomal activity against Schistosoma mansoni infected in NMRI mouse assessed as reduction in total worm burden at 100 mg/kg, po administered as single dose starting on day 49 post-infection and measured at 28 days post treatment relative to control; assay type: functional; design: scale not given: the % may be the effect or the level left; conditions: time 28 day
How it was run: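 S. mansoni-infected NMRI mice treated on day 49 post-infection with a single oral dose, dissolved or suspended in 7% v/v Tween 80, 3% v/v ethanol (10 mL/kg), five mice per group. Sacrificed and dissected 28 d post-treatment; worms counted to give total worm burden reduction versus untreated controls. Kruskal–Wallis test on medians, treatment versus control.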

[4] = Kinetic solubility of compound at pH 6.5 phosphate buffer by nephelometry; assay type: physicochemical; conditions: read-out: Kinetic_solubility
[5] = Octanol/water partition coefficient, logD of the compound at pH 7.4 by HPLC analysis

Sequence of Albumin (P02768 whole entry): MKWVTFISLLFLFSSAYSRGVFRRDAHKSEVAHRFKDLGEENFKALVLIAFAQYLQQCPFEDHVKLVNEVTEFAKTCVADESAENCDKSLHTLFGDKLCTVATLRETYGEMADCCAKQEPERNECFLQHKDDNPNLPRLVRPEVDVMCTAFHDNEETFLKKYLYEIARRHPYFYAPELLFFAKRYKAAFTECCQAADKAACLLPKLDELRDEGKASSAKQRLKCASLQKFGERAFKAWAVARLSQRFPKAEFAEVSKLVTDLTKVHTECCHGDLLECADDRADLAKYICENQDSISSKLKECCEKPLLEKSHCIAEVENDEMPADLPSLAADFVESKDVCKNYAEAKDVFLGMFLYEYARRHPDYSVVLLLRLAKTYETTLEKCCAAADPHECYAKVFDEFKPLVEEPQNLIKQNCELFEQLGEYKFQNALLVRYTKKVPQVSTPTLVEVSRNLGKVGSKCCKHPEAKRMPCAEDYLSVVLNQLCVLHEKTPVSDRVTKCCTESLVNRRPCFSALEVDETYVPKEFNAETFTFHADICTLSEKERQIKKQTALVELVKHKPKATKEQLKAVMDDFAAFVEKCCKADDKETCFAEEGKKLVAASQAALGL

Compound | Activity (L6) | solubility kinetic [1] [µg/mL] | IC50 (Androgen receptor) [µM] | CLH [2] [µL/min/mg] | CLH [3] [µL/min/mg] | PPB (Albumin) [%] | Activity (Schistosoma mansoni) [%] | solubility kinetic [4] [µg/mL] | logD [5]
CC1(C)OC(=O)N(c2ccc(F)c(C(F)(F)F)c2)C1=O | Non-Toxic | 3.1 (≈ 10.6 µM) | 2.1 | 12 | 12 | 58.1 | 11 | 3.1 (≈ 10.6 µM) | 3.7
CC1(C)NC(=O)N(c2ccc(C(F)(F)F)nc2)C1=O | Non-Toxic | > 100 | > 10 | < 7 | < 7 | 18.3 | 0 | > 100 | 1.8
CC1(C)NC(=O)N(c2ccc([N+](=O)[O-])c(C(F)(F)F)c2)C1=O [NILUTAMIDE] | – | 50 (≈ 158 µM) | – | < 7 | < 7 | 70.3 | 31 | 50 (≈ 158 µM) | 3
CC1(C)C(=O)N(c2ccc(F)c(C(F)(F)F)c2)C(=O)N1CC#N | Non-Toxic | 25 (≈ 75.9 µM) | 0.29 | – | – | 48.2 | 91 | 25 (≈ 75.9 µM) | 3.4
CC1(C)NC(=O)N(c2cnccn2)C1=O | Non-Toxic | > 100 | > 10 | < 7 | < 7 | 5.8 | 42 | > 100 | 0.3
CC1(C)NC(=O)C(c2ccc(F)c(C(F)(F)F)c2)C1=O (centres undefined) | Non-Toxic | 25 (≈ 86.4 µM) | > 10 | < 7 | < 7 | 93.3 | 0 | > 100 | 0.5
CC1(C)NC(=O)N(c2cccc(C(F)(F)F)c2)C1=O | Non-Toxic | > 100 | 6 | < 7 | < 7 | 49.3 | 80 | > 100 | 2.5
O=C1CNC(=O)N1c1ccc(F)c(C(F)(F)F)c1 | Non-Toxic | > 100 | 0.26 | < 7 | 13 | 43.6 | 0 | > 100 | 2
CC1(C)NC(=O)N(c2cccnc2)C1=O | Non-Toxic | > 100 | 9.6 | < 7 | < 7 | 6.6 | 38 | > 100 | 0.2
CC1(C)CNC(=O)N(c2ccc(F)c(C(F)(F)F)c2)C1=O | Non-Toxic | 12.5 (≈ 41.1 µM) | 6.9 | 9 | 15 | 21.5 | 19 | 12.5 (≈ 41.1 µM) | 2.5
CC1(C)C(=O)NC(=O)N1c1ccc(F)c(C(F)(F)F)c1 | Non-Toxic | 25 (≈ 86.1 µM) | 2.8 | < 7 | < 7 | 67.1 | 0 | 25 (≈ 86.1 µM) | 2.5
CC1(C)C(=O)N(c2ccc(F)c(C(F)(F)F)c2)C(=O)N1S(C)(=O)=O | Non-Toxic | 1.6 (≈ 4.34 µM) | 6.3 | < 7 | < 7 | 66 | 19 | 1.6 (≈ 4.34 µM) | 3.8
